Source: ChEMBL document CHEMBL4665761, “Optimizing the Benefit/Risk of Acetyl-CoA Carboxylase Inhibitors through Liver Targeting” (J Med Chem, 2020)
In brackets after ≈: the same amount, converted by molar mass.

Key:
[1] = Ratio of drug uptake in Wistar-Hannover rat unbound liver to plasma concentration at 30 mg/kg, po after 6 hrs by LC/MS-MS analysis; assay type: ADME, organism-based; settings: other tissue
Procedure, shortened: (§1)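 Male Wistar-Hannover rats (n = 2 or 3) dosed orally as a suspension in 0.5% methyl cellulose with 0.1% Tween 80. Plasma and liver sampled 6 h post-dose. Kp is total liver/plasma; Kpu,u uses unbound fractions from equilibrium dialysis of plasma and liver.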

[2] = Drug uptake in Wistar-Hannover rat assessed as plasma concentration at 30 mg/kg, po after 6 hrs by LC/MS-MS analysis; assay type: ADME, organism-based
Procedure, shortened: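 Male Wistar-Hannover rats, n = 2 or 3, given an oral suspension in 0.5% methyl cellulose with 0.1% Tween 80; one compound was dosed as the HCl salt. Total plasma and liver concentrations were measured 6 h post-dose. Kp = liver/plasma total concentration. Kpu,u uses fu values from equilibrium dialysis.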

[3] = Ratio of drug uptake in Wistar-Hannover rat liver to plasma at 30 mg/kg, po after 6 hrs by LC/MS-MS analysis; assay type: ADME, organism-based; settings: liver and plasma; procedure, shortened: as §1
OATP1B3 [4] = target: T1, OATP1B3 (Homo sapiens, UniProt Q9NPD5); assay: Substrate activity at human OATP1B3 stably expressed in HEK293 cells assessed as ratio of total to passive cellular uptake at 1 uM incubated for 5 mins by LC/MS-MS analysis; assay type: ADME, cell-based; settings: HEK293 cells stably expressing human OATP1B3
T1 sequence (Q9NPD5 whole entry): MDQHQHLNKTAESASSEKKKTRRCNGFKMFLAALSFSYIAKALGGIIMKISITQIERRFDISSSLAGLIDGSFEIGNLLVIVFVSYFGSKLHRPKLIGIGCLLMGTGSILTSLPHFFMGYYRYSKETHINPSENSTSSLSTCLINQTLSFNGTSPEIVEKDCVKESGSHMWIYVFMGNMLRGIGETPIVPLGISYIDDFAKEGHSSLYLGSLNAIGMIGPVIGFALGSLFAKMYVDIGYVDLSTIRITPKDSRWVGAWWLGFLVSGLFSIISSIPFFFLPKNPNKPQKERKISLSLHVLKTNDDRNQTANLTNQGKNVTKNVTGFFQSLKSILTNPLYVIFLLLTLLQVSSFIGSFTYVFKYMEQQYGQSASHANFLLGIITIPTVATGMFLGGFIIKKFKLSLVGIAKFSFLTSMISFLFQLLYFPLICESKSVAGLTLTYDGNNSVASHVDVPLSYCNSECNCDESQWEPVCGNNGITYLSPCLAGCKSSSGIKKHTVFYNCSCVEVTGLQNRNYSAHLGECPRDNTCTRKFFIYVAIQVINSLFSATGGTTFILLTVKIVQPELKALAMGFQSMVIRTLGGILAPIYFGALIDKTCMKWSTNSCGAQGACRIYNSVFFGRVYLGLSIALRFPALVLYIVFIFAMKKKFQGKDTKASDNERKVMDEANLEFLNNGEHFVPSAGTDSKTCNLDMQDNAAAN
Procedure, shortened: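 Transfected versus parental HEK293 cells exposed at 1 µM for 5 min at 37 °C. Ratio is total (transfected) over passive (parental) uptake; >2 denotes substrate.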

[5] = Drug uptake in human hepatocytes assessed as passive diffusion clearance at 1 uM up to 15 mins in presence of rifamycin SV by LC-MS/MS analysis; assay type: ADME, cell-based, Hepatocyte; settings: 0.25 h
[6] = target: Solute carrier family 22 member 6 (Homo sapiens, UniProt Q4U2R8); assay: Inhibition of human SLC22A6 expressed in HEK293 cells in presence of para-aminohippuric acid/metformin; assay type: cell-based
[7] = Inhibition of DNL in Sprague-Dawley rat assessed as reduction in DNL level in liver at 300 mg/kg, po pretreated with one hr followed by [14C]-acetate treatment and measured after 1 hr relative to control; assay type: functional
Procedure, shortened: (§2)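 Sprague-Dawley rats given single oral doses of 0.03–300 mg/kg in 0.5% methyl cellulose vehicle, n = 16 per dose. Read-out is incorporation of 14C-acetate into lipids in liver, bone marrow and lung, measured at 2 h post-dose relative to vehicle. Data are mean ± SEM. EC50 is reported with a 95% confidence interval.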

Cytochrome P450 2C9 = Cytochrome P450 2C9 (Homo sapiens, UniProt P11712); assay: inhibition of CYP2C9 in human liver microsomes; assay type: ADME
[8] = Thermodynamic solubility of the compound at pH 6.5 after 24 hrs; assay type: physicochemical; settings: buffer, read-out: Therm_solubility
[9] = target: UDP-glucuronosyltransferase 2B15 (Homo sapiens, UniProt P54855); assay: Inhibition of UGT2B15 in human liver microsomes in presence of UDPGA by LC-MS/MS analysis; assay type: ADME
[10] = Genotoxicity in Salmonella typhimurium TA98 by Ames test; assay type: toxicity; settings: salmonella enterica subsp. enterica serovar typhimurium
Procedure, shortened: (§3)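 Ames test in Salmonella strains TA98, TA100, TA1535 and TA1537, run with and without aroclor-induced rat liver S9 plus NADPH.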

[11] = Genotoxicity in Salmonella typhimurium TA100 by Ames test; assay type: toxicity; settings: salmonella enterica subsp. enterica serovar typhimurium; procedure, shortened: as §3
OATP1B3 [12] = target: T1, OATP1B3; assay: Substrate activity at human OATP1B3 stably expressed in HEK293 cells assessed as ratio of total to passive cellular uptake at 1 to 3 uM incubated for 0.5 to 4 mins by LC/MS-MS analysis; assay type: ADME, cell-based; settings: HEK293 cells stably expressing human OATP1B3, dose 1-3 µM, time 0.5-4 min
Procedure, shortened: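 Stably transfected HEK293 cells and wild-type parental cells, cultured to confluency in DMEM with 10% heat-inactivated FBS and 5 µg/mL blasticidin. Uptake at 1–3 µM in HBSS/20 mM HEPES pH 7.4, 37 °C, 0.5–4.0 min. Cells washed in ice-cold buffer, lysed in MeOH, quantified by LC-MS/MS and normalized to protein. Ratio is transfected/parental uptake; >2 denotes substrate.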

Cytochrome P450 1A2 = Cytochrome P450 1A2 (Homo sapiens, UniProt P05177); assay: inhibition of CYP1A2 in human liver microsomes; assay type: ADME
[13] = Inhibition of DNL in Sprague-Dawley rat assessed as reduction in DNL level in lung at 300 mg/kg, po pretreated with 1 hr followed by [14C]-acetate treatment and measured after 1 hr relative to control; assay type: functional; settings: time 2 hrs; procedure, shortened: as §2
[14] = Induction of CYP1A2 mRNA expression in human hepatocytes at 0.5 to 200 uM; assay type: ADME, cell-based, Hepatocyte; settings: dose 0.5-200 µM
Procedure, shortened: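 Individual human hepatocyte lots treated at 0.5–200 µM. Read-out is messenger RNA levels of CYP1A2 and CYP3A4.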

Cytochrome P450 2B6 = Cytochrome P450 2B6 (Homo sapiens, UniProt P20813); assay: inhibition of CYP2B6 in human liver microsomes; assay type: ADME
[15] = Drug uptake in human hepatocytes assessed as ratio of active uptake intrinsic clearance to passive diffusion clearance at 1 uM up to 15 mins by LC-MS/MS analysis; assay type: ADME, cell-based, Hepatocyte; settings: 0.25 h
[16] = target: Organic anion transporter 3 (Homo sapiens, UniProt Q8TCC7); assay: Inhibition of human SLC22A8 expressed in HEK293 cells in presence of para-aminohippuric acid/metformin; assay type: cell-based
[17] = target: Solute carrier organic anion transporter family member 1B3 (Homo sapiens, UniProt Q9NPD5); assay: Inhibition of human OATP1B3 expressed in HEK293 cells n presence of rosuvastatin; assay type: cell-based

Sequence of Solute carrier family 22 member 6 (Q4U2R8 whole entry): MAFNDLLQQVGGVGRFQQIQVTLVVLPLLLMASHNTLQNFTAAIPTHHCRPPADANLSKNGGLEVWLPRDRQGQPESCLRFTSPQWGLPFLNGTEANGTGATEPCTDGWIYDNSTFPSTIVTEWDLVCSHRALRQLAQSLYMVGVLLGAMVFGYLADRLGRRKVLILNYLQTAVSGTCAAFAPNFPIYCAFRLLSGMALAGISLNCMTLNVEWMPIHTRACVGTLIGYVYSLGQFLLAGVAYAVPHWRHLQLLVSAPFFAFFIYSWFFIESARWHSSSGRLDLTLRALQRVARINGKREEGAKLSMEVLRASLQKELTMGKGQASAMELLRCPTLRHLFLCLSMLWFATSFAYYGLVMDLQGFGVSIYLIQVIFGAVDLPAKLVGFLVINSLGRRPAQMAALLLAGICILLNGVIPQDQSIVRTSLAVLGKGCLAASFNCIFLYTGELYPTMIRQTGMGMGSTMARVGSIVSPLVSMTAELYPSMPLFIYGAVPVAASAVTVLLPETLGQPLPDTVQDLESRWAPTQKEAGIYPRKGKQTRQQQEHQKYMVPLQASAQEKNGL
Sequence of UDP-glucuronosyltransferase 2B15 (P54855 whole entry): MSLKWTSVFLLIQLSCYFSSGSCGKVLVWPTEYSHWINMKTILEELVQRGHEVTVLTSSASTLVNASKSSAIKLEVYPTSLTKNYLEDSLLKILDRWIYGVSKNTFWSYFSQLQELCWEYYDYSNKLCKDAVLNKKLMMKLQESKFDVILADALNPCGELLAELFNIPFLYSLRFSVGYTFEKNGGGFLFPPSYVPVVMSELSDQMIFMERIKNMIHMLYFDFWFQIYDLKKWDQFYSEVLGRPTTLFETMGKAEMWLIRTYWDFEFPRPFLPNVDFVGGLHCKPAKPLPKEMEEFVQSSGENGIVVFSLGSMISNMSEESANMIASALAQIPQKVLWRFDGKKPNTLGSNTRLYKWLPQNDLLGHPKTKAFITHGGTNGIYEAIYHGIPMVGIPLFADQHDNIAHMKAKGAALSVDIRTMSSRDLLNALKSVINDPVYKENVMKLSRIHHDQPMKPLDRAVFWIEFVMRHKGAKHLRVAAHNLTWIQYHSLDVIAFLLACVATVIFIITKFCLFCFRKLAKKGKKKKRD
Sequence of Cytochrome P450 2B6 (P20813 whole entry, the tested form may be a part): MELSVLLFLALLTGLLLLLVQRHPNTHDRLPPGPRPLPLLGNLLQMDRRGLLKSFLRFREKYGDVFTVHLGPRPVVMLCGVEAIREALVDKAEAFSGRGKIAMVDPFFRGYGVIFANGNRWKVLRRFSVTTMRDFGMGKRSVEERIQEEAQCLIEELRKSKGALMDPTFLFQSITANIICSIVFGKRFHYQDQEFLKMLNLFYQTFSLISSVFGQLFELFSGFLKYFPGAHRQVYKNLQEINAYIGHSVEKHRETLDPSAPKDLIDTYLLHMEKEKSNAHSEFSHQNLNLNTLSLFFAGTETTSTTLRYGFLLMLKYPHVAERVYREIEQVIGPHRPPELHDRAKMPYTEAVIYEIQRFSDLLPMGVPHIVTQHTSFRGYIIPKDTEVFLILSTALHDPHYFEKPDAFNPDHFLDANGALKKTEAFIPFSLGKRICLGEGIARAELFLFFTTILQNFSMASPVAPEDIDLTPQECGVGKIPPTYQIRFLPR
Sequence of Cytochrome P450 2C9 (P11712 whole entry): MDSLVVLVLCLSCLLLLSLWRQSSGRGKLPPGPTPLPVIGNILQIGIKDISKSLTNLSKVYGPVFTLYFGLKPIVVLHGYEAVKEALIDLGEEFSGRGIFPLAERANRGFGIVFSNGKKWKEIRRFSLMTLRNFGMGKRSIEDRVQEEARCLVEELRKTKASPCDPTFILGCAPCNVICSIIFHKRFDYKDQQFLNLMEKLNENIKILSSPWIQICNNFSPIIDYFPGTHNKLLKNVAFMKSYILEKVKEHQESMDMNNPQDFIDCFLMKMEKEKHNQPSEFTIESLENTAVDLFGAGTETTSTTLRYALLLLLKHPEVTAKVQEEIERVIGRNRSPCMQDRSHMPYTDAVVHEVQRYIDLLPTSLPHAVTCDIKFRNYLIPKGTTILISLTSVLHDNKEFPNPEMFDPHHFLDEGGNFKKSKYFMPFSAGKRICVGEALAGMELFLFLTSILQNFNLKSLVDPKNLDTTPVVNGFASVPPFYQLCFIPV
Sequence of Organic anion transporter 3 (Q8TCC7 whole entry): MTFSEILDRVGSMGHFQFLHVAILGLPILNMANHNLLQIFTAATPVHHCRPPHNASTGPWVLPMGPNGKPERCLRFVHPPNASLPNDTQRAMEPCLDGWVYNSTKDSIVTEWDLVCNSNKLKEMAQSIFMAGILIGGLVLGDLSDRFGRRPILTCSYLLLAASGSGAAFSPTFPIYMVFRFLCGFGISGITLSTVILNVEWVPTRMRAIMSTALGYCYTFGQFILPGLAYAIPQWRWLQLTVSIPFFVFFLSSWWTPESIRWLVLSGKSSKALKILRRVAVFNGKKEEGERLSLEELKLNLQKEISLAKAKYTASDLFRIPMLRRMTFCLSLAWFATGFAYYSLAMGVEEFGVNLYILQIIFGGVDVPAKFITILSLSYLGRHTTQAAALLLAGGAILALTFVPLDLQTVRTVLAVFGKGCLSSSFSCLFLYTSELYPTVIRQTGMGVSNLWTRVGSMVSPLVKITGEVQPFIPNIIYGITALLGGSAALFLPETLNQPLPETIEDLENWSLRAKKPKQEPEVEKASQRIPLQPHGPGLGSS
Sequence of Cytochrome P450 1A2 (P05177 whole entry): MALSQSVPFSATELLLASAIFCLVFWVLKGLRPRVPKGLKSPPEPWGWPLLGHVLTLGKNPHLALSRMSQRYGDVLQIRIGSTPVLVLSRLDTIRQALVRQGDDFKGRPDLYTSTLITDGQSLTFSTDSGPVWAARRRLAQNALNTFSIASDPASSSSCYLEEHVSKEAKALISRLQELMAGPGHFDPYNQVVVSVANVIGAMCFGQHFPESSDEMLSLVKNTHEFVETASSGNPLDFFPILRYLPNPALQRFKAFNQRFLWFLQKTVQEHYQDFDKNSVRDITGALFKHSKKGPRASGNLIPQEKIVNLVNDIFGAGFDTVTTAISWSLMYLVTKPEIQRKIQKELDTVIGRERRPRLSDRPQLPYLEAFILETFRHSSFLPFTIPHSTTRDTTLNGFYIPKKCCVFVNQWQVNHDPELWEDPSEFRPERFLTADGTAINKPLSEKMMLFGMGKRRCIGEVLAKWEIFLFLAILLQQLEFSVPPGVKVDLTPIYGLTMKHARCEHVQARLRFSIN

Ratio [1]	concentration at 6 h [2] [ng/mL]	Kp at 6 h [3]	uptake ratio at 5 min, 1 µM (OATP1B3 [4])	CLH [5] [µL/min/mg]	IC50 [6] [µM]	IC50 (Cytochrome P450 2C9) [µM]	solubility thermodynamic at 24 h [8] [µM]	IC50 [9] [µM]	uptake ratio at up to 3 µM (OATP1B3 [12])	IC50 (Cytochrome P450 1A2) [µM]	Activity [14]	IC50 (Cytochrome P450 2B6) [µM]	Ratio [15]	IC50 [16] [µM]	IC50 [17] [µM]	Compound	inhibition in vivo at 300 mg/kg [7] [%]	Activity [10]	Activity [11]	inhibition in vivo at 300 mg/kg [13] [%]
376	41.7	914	3.3													COc1cc(C(=O)N2CCC3(CC2)CC(=O)c2nn(C(C)(C)C)cc2O3)cc(-c2ccc(C(=O)O)cc2)n1				
				2.7	> 30	> 50	36 (≈ 18.1 µg/mL)	> 20	2.5	> 50	Not Active	> 50	8.7	> 30	137	COc1cc(C(=O)N2CCC3(CC2)CC(=O)c2c(cnn2C(C)C)C3)cc(-c2ccc(C(=O)O)cc2)n1 [CLESACOSTAT]	82	Non-Toxic	Non-Toxic	29
